Results as given in paper PMC2903848 (The FEBS journal, 2010).
Each block holds one compound with its values, some of them ahead of it.

Legend:
[1] = system: IL-4 promoter (−760 to +68) in Jurkat cells; test: IL-4 promoter luciferase reporter in Jurkat cells; format: cell-based, human; details: 18hrs pretreatment then 6hr PMA/Ionomycin, 100μM (Adox 20μM)
In short: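 Jurkat cells in RPMI, electroporated (280V, 975μF) with IL-4 promoter luciferase reporter (3μg) plus thymidine kinase-driven Renilla luciferase (10ng) as internal control. Compounds in DMSO, vehicle control DMSO; 18 h pretreatment, then 6 h stimulation with 50 ng/mL PMA plus ionomycin. Dual luciferase read-out, firefly normalised to Renilla. At least three independent experiments.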

PRMT1/NIP45 interaction = test: HA-PRMT1/FLAG-NIP45 coimmunoprecipitation in 293T cells; format: cell-based; details: 293T cells transfected with HA-PRMT1 and FLAG-NIP45; 100μM (Adox 20μM)
In short: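 293T cells were co-transfected (Fugene HD) with HA-PRMT1 and FLAG-NIP45 vectors, then treated with DMSO, test compound (100μM) or Adox (20μM). Lysates in 100 mM NaCl, 50 mM TRIS pH 7.5, 0.1% TX-100 buffer were immunoprecipitated with anti-HA agarose and blotted for FLAG, then reprobed for HA. FLAG/HA association was quantified versus DMSO; three experiments.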

PRMT8 = PRMT8 (Homo sapiens, UniProt Q9NR22); test: In vitro methylation of GST-GAR by recombinant GST-PRMT8; format: biochemical; details: 30μM compound, GST-GAR substrate
PRMT8, sequence (Q9NR22 whole entry, species assumed): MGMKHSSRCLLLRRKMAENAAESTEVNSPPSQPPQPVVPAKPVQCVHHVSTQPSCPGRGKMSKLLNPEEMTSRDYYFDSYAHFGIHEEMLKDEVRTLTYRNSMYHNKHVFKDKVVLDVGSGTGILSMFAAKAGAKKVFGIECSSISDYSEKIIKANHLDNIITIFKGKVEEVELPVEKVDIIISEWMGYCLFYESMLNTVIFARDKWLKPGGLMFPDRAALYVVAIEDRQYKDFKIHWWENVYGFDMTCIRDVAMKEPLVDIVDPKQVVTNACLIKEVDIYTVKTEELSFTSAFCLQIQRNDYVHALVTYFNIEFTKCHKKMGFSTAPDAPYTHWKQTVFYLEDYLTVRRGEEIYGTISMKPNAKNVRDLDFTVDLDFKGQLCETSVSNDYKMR
In short: (§1)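 Recombinant GST-PRMT6 or GST-PRMT8 was concentrated on a micron 10 filter and reacted with GST-GAR substrate and [3H]SAM plus 30μM test compound. Reactions were quantified by densitometry. Representative of at least three independent experiments.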

Th1 cells = test: Th1 cell IFNγ production by ELISA; format: cell-based, mice; details: 100μM
In short: (§2)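 Balb/c T helper cells isolated by magnetic beads, cultured in RPMI with plate-bound anti-CD3 1μg/mL, anti-CD28 2μg/mL and IL-2. Th1 skewed with rIL-12 5ng/mL and anti-IL-4 10 μg/mL (IFNγ line); Th2 with rIL-4 10 ng/mL and anti-IFNγ 10 μg/mL (IL-4 line). Day-7 cells at 1 × 10^6 cells/mL restimulated with plate-bound anti-CD3 (1μg/mL) for 24 h with compound or DMSO. Supernatant cytokine measured by ELISA; at least three experiments.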

PRMT6 = PRMT6 (Homo sapiens, UniProt Q96LA8); test: In vitro methylation of GST-GAR by recombinant GST-PRMT6; format: biochemical; details: 30μM compound, GST-GAR substrate
PRMT6, sequence (Q96LA8 whole entry, species assumed): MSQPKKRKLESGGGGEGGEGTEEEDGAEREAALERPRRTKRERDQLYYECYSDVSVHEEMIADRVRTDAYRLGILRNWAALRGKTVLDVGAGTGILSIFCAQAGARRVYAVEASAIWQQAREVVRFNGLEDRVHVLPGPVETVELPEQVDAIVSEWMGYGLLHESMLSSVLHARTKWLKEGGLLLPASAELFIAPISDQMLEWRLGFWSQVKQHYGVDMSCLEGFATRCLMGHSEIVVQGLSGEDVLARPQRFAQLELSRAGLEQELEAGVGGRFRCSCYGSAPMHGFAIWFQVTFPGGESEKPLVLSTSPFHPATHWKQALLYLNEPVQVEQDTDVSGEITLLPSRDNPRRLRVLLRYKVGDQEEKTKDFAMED
In short: as §1

PRMT1 [2] = test: HA-PRMT1/FLAG-PRMT1 coimmunoprecipitation; details: 100μM during coimmunoprecipitation
In short: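 HA-PRMT1 and FLAG-PRMT1 were expressed in separately transfected 293T cells. Equal volumes of the two lysates were mixed and incubated with DMSO or test compound (100μM) during the anti-HA agarose immunoprecipitation. Blots were probed with anti-FLAG. As a specificity control, IPs from vector-only cells were incubated with FLAG-NIP45 lysates.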

PRMT5 = PRMT5 (Homo sapiens, UniProt O14744); format: biochemical; details: PRMT5 immunoprecipitated from 293T cells, MBP as substrate
PRMT5, sequence (O14744 whole entry): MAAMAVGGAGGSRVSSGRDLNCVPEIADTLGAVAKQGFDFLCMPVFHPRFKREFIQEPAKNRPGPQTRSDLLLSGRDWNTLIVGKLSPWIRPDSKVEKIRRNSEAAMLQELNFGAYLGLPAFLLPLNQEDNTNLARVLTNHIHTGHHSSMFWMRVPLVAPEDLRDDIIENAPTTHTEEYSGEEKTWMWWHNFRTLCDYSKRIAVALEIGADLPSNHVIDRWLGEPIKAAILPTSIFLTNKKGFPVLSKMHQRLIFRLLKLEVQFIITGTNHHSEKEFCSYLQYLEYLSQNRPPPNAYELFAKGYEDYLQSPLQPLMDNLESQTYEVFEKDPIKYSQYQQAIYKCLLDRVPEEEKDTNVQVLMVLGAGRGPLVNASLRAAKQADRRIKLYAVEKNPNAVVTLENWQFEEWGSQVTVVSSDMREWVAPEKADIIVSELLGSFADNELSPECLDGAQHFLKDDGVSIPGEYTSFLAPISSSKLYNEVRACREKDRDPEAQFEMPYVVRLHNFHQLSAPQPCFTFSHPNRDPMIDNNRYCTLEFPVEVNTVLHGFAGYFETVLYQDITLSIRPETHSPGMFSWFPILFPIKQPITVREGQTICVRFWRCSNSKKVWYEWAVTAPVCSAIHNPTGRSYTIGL
PRMT5, sequence (Q9BQA1 whole entry partner): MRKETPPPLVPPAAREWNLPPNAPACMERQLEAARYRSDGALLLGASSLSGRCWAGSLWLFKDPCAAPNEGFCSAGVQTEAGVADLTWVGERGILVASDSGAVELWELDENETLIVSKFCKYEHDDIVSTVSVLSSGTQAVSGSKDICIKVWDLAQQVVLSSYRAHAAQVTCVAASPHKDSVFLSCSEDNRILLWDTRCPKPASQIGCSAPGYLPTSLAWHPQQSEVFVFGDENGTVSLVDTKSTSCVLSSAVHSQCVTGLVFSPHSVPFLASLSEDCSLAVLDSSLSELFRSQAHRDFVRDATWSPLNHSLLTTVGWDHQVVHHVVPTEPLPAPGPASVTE
In short: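 PRMT5, or an isotype-control IP, was immunoprecipitated from 293 cell extracts and used in in vitro methylation reactions with MBP substrate at the indicated test compound concentrations. Reaction inputs were checked by immunoblotting with PRMT5 antisera. Representative of at least three independent experiments.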

recombinant hPRMT1 = details: read-out: PRMT1 IC50; reported value using recombinant hPRMT1 and GST-Npl3 as substrate; cited from earlier work
[3] = molecular target: T1, recombinant human GST-PRMT4 (Homo sapiens, UniProt Q86X55); test: In vitro methylation of histone 3 by recombinant GST-PRMT4; format: biochemical; details: read-out: PRMT4 IC50; recombinant human GST-PRMT4, histone 3 as substrate
T1 sequence (Q86X55 1-608): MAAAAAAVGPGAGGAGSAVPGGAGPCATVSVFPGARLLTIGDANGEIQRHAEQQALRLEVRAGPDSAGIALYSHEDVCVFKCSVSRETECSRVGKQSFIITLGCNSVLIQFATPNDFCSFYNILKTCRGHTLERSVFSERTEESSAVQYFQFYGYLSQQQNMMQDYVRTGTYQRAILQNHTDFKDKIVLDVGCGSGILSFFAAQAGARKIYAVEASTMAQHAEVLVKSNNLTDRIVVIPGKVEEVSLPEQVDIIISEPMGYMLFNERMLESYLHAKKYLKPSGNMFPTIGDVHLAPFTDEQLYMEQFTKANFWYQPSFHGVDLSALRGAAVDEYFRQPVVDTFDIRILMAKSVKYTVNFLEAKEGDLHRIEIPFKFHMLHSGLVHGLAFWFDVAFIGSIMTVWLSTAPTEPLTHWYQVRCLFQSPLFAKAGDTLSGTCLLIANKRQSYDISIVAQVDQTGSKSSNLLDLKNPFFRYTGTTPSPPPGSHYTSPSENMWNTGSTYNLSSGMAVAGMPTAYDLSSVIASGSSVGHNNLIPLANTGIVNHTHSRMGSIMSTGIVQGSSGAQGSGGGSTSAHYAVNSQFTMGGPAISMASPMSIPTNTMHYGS
In short: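 Recombinant human GST-PRMT4 methylated recombinant histone 3 in the presence of [3H]SAM and increasing concentrations of test compound. Methylation was quantified by densitometry, and IC50 was calculated by linear regression. Representative of at least three independent experiments.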

Th2 cells = test: Th2 cell IL-4 production by ELISA; format: cell-based, mice; details: 100μM
In short: as §2

[4] = system: H3R17 methylation in 293T cells; test: Cellular H3R17 methylation immunoblot in 293T cells; format: cell-based; details: 293T cells over treatment period (data not shown)
In short: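 293T cells grown in DMEM were treated for 24 hrs with DMSO vehicle, test compound (100μM or 300μM) or Adox (20μM). Histone extracts were immunoblotted with anti-histone 3 dimethylarginine 17 antibody. Methylation was quantified relative to vehicle-treated samples. Toxicity was followed over the treatment period. Three independent experiments.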

T helper cells [5] = test: T helper cell proliferation; format: cell-based, mice; details: anti-CD3 stimulated T helper cells, MTS assay
T helper cells [6] = test: Viability of T helper cells; format: cell-based; details: T helper cells, 100 μM
[7] = Viability of T helper cells; format: cell-based; details: Balb/c, mouse, primary T helper cells
PRMT1 [8] = molecular target: PRMT1 (Rattus norvegicus, UniProt Q63009); test: UV crosslinking of [3H]SAM to GST-PRMT1; format: binding; details: 100μM inhibitor, 20μM [3H]SAM
PRMT1 (Rattus norvegicus, UniProt Q63009), sequence (Q63009 whole entry): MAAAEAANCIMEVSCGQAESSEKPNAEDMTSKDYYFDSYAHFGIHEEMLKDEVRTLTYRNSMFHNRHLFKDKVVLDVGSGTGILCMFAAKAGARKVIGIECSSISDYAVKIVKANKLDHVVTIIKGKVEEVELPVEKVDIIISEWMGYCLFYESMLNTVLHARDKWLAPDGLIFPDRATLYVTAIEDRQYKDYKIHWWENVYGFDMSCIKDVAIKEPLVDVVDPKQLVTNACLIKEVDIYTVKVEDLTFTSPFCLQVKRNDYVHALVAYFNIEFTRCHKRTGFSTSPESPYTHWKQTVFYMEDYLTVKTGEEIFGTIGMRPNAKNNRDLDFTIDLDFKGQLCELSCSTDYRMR

inhibition of GST-GAR methylation by PRMT8 (PRMT8): less effective
inhibition of GST-GAR methylation by PRMT6 (PRMT6): less effective
inhibition of PRMT5 activity (PRMT5): ineffective
IC50 [3]: 170 ± 10.7 µM
Structure (SMILES): O=C(Nc1ccc2c(O)cc(S(=O)(=O)O)cc2c1)Nc1ccc2c(O)cc(S(=O)(=O)O)cc2c1 [AMI-1]
effect on IL-4 promoter reporter activity [1]: decreased promoter activity
effect on PRMT1/NIP45 association (PRMT1/NIP45 interaction): interfered with the NIP45 and PRMT1 interaction
reduction of Th1 IFNγ production (Th1 cells; anti-CD3 stimulated Th1 cells, ELISA): less than 40%
effect on HA-PRMT1/FLAG-PRMT1 interaction (oligomerization) (PRMT1 [2]): did not interfere with the interaction
IC50 (recombinant hPRMT1): 8.8 µM
reduction of Th2 IL-4 levels (Th2 cells; anti-CD3 stimulated Th2 cells, ELISA): less than 40%

Structure (SMILES): Nc1ncnc2c1ncn2C(C=O)OC(C=O)CO (centres unmarked) [Adox, adenosine dialdehyde]
cellular toxicity [4]: no cellular toxicity
effect on IL-4 promoter reporter activity [1]: greatly diminished
effect on PRMT1/NIP45 association (PRMT1/NIP45 interaction): reduced the association

Structure (SMILES): CSC[C@H]1O[C@@H](n2cnc3c(N)ncnc32)[C@H](O)[C@@H]1O [MTA, methylthioadenosine]
effect on T helper cell proliferation (T helper cells [5]): inhibited T cell proliferation
effect on IFNγ production (Th1 cells; Th1 cells): diminished
% apoptotic (T helper cells [6]): 4.9%
% necrotic (T helper cells [6]): 4.2%
viability at 100 µM [7]: 90.9%
effect on IL-4 production (Th2 cells; Th2 cells): diminished

competition for SAM binding to PRMT1 (PRMT1 [8]): competitive with SAM for binding
Structure (SMILES): Nc1ncnc2c1ncn2[C@@H]1O[C@H](C[C@@H](N)CC[C@H](N)C(=O)O)[C@@H](O)[C@H]1O [sinefungin]
